Experimental data of several laboratories.
Lines come from different studies, so protocols differ.

| Compound | system | conditions | measurement | result |
| --- | --- | --- | --- | --- |
| COc1ccc([C@@H](O)c2cc(-c3ncnc4cc(N5CCOCC5)ccc34)c(F)cc2Cl)nn1 | human, plasma | oral, 150 mg, single dose, patients | Cmax | 1460 ng/mL |
| CCOc1ccc(N(C)S(=O)(=O)c2cc(Cl)sc2C(=O)Nc2cc(Cl)cc(C(=O)O)c2)cc1OC | male C57BL/6 mouse, brain | intraperitoneal, 10 mg/kg | Tmax | 15 min |
| CC(C)n1c(Nc2cccnc2)nc2cnc(Nc3ccc(N4CCN(C)CC4)cc3)nc21 | male human, plasma | oral, 150 mg, single dose | Cmax | 76.1 ng/mL |
| CCN1CCN(Cc2ccc(NC(=O)c3ccc(C)c(NC(=O)c4cncc(-c5cccs5)c4)c3)cc2C(F)(F)F)CC1 | mouse, plasma | intraperitoneal, 10 mg/kg, single dose | Tmax | 30 min |
| C=CS(=O)(=O)c1ccc(Nc2nc(OCC3CCCCC3)c3nc[nH]c3n2)cc1 | male BALB/c mouse, plasma | intravenous, 20 mg/kg, single dose | Tmax | 4.8 min |
| Cn1cc(Nc2nc(N)nc(-c3cccc(-n4ccc5cc(C6CC6)cc(F)c5c4=O)c3CO)n2)cn1 | human, plasma | oral, 600 mg, single dose, fasted, suspension | Cmax | 5360 ng/mL |
| CN1CC[C@@H](c2c(O)cc(O)c3c(=O)cc(-c4ccc(C(F)(F)F)cc4Cl)oc23)[C@@H]1CO | human, plasma | oral, 200 mg, patients | Cmax | 398 ng/mL |
| CC(C)NCC(O)COc1cccc2ccccc12 (centres unmarked) | Caco-2 | 5 µM, 2 h | efflux ratio | 0.72 |
| CNC(=O)n1ccc2cc(Oc3ccnc(NC(=O)c4ccc(C5CCN(CCO)CC5)cc4)c3)c(OCCOC)cc21 | human, plasma | oral, 35 mg, single dose, fasted, healthy volunteers | Cmax | 9.82 ng/mL |
| CC(C)C[C@H](NC(=O)[C@@H]1COCCCCCC(=O)NCC(=O)N2CCC[C@H]2C(=O)N1)C(=O)[C@@]1(C)CO1 | Caco-2 | 10 µM, 2 h, pH 7.4 | efflux ratio | ~22 |
| CC(C(=O)Nc1c(F)cccc1F)N1CCN(c2ccccc2)CC1 (centres unmarked) | female C57BL/6 mouse, plasma | intraperitoneal, 10 mg/kg, single dose | Tmax | 15 min |
